The target of the assay is Potassium channel subfamily K member 9 (Homo sapiens) (UniProt Q9NPC2). In words: KCNK9 current inhibition, whole-cell recording, SAR follow-up, manual electrophysiology (AID 624121). Conditions: HEK293 KCNK9 stable, whole-cell patch clamp current; at 1 µM; stronger effect = higher value. The method, boiled down: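 Test system – inducible KCNK9-expressing HEK293 cell line · Buffer or medium – NaCl bath with 5 mM KCl, KCl pipette, pH 7.3 · Times – induction 16–24 h pre-recording, 30 s ramp interval · Measured by – whole-cell patch clamp current at -20 mV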
(In patch-clamp work, channel activity is measured electrically.)

Potassium channel subfamily K member 9 (Homo sapiens), sequence (Q9NPC2 whole entry, looked up): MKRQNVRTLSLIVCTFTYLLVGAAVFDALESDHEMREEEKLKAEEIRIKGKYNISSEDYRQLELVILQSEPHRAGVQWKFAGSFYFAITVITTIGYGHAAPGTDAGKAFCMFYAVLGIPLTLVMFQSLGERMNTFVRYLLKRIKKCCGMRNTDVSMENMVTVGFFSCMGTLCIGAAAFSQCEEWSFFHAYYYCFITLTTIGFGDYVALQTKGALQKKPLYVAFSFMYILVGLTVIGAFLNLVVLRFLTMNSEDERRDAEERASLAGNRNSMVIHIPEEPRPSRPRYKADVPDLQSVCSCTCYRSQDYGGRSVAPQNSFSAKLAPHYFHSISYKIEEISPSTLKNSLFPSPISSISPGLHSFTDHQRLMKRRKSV

Regarding `C[C@@H]([C@@H]1CC2CC[C@H]1C2)n1c(-c2ccco2)n[nH]c1=S`, the inhibition was 55.2%.

The inhibition is the share of the control response that was lost under treatment.

(Values after PubChem BioAssay AID624121 (Johns Hopkins Ion Channel Center, 2012).)
